# ChEMBL document CHEMBL3232963, “Discovery of a potent and selective α3β4 nicotinic acetylcholine receptor antagonist from an α-conotoxin synthetic combinatorial library” (J Med Chem, 2014)
# Active and inactive are the calls of the source. No cut-off for these calls is given here. Bridge positions count the residues as written; N and C are the ends. Square brackets hold non-standard residues; d marks the D form. Peptide text beside a SMILES is read from it. Nle = CCCC[C@H](N)C(=O)O; Nva = CCC[C@H](N)C(=O)O; Abu = CC[C@H](N)C(=O)O
# Key:
# Assay type in all cases: cell-based
# [1] = molecular target: Neuronal acetylcholine receptor; alpha3/beta4 (Rattus norvegicus) (UniProt P04757+P12392); test: Antagonist activity at rat alpha3beta4 nAChR expressed in HEK293 cells assessed as inhibition of epibatadine-induced effect at 10 uM after 30 mins by fluorescent membrane potential assay relative to mecamylamine
# How it was run: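 Rat α3β4 nAChR stably expressed in HEK293 cells; crude, SPE-desalted individual peptides tested at 10 μM in HBSS with membrane potential blue dye, 30 min at 37 °C. Fluorescence change read after epibatidine (0.1 μM). Percent inhibition set against 10 μM mecamylamine taken as 100%.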
# [2] = molecular target: Neuronal acetylcholine receptor; alpha3/beta2 (Rattus norvegicus, UniProt P04757+P12390); test: Antagonist activity at rat alpha3beta2 nAChR expressed in HEK293 cells assessed as inhibition of epibatadine-induced effect after 30 mins by fluorescent membrane potential assay
# How it was run: (§1)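 Stably transfected HEK293 lines (KXα3β4R2, KXα3β2R2, KXα4β2R2; rat subunits) grown in DMEM/10% FBS with G-418, plated 24 h before assay. Cells washed with HBSS, peptide added, then membrane potential blue dye, 30 min at 37 °C. Fluorescence (ex 565/em 530 nm) read up to 60 s after epibatidine to 0.1 μM. IC50 from maximal responses across concentrations; n = 4.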
# [3] = molecular target: Neuronal acetylcholine receptor; alpha4/beta2 (Rattus norvegicus) (UniProt P09483+P12390); test: Displacement of [3H]epibatadine from rat alpha4beta2 nAChR expressed in HEK293 cells up to 10 uM after 2 hrs by betaplate counting analysis
# How it was run: (§2)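 Membranes from HEK293 cells stably expressing α3β4 or α4β2 nAChR, homogenised in 50 mM Tris pH 7.4 and washed by centrifugation. Incubated 2 h at room temperature with peptide and 0.31 nM [3H]epibatidine; filtered on PEI-soaked glass fibre, counted. Nonspecific binding with 0.1 μM unlabeled epibatidine. Ki by Cheng–Prusoff from IC50.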
# [4] = molecular target: Neuronal acetylcholine receptor; alpha4/beta2 (Rattus norvegicus, UniProt P09483+P12390); test: Antagonist activity at rat alpha4beta2 nAChR expressed in HEK293 cells assessed as inhibition of epibatadine-induced effect after 30 mins by fluorescent membrane potential assay; how it was run: as §1
# [5] = molecular target: T1, Neuronal acetylcholine receptor; alpha3/beta4 (Rattus norvegicus, UniProt P04757+P12392); test: Antagonist activity at rat alpha3beta4 nAChR expressed in HEK293 cells assessed as inhibition of epibatadine-induced effect after 30 mins by fluorescent membrane potential assay; how it was run: as §1
# [6] = molecular target: Neuronal acetylcholine receptor subunit alpha-7 (Homo sapiens) (UniProt P36544); test: Inhibition of alpha7 nAChR (unknown origin) expressed in Xenopus laevis oocytes assessed as inhibition of acetylcholine-evoked current at 10 uM by voltage clamp technique
# [7] = molecular target: T1, Neuronal acetylcholine receptor; alpha3/beta4; test: Displacement of [3H]epibatadine from rat alpha3beta4 nAChR expressed in HEK293 cells after 2 hrs by betaplate counting analysis; how it was run: as §2
# Sequence of Neuronal acetylcholine receptor; alpha4/beta2 (P09483 whole entry): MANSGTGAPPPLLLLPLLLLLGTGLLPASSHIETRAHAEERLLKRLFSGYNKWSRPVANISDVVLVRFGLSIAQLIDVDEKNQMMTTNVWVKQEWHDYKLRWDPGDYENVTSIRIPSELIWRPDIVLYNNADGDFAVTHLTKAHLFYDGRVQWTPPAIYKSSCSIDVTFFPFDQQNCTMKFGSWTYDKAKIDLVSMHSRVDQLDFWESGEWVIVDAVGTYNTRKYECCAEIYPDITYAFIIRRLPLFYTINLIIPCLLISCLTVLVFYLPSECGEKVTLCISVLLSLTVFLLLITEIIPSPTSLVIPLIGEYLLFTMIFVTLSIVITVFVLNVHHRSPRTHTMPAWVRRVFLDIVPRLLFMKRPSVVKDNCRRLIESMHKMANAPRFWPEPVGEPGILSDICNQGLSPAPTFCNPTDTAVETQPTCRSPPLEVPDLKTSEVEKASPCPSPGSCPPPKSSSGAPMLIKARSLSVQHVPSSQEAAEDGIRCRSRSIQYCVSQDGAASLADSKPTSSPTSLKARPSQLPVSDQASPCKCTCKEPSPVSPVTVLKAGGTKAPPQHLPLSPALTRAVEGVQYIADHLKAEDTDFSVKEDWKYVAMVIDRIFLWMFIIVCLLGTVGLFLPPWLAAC
# Sequence of Neuronal acetylcholine receptor; alpha4/beta2 (P12390 whole entry): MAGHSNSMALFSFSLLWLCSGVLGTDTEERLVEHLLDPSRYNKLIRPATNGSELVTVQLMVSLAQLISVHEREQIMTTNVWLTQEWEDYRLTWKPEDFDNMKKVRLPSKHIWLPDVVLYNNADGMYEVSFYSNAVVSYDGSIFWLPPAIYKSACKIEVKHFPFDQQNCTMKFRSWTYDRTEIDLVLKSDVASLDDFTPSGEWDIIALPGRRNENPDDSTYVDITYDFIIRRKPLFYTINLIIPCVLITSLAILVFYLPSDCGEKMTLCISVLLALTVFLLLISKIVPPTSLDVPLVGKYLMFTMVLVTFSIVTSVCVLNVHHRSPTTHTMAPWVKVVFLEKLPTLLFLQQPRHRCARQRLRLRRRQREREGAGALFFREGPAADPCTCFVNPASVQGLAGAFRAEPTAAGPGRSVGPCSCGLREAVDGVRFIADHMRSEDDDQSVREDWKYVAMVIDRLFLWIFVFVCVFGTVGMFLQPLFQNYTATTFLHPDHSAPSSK
# T1 sequence (P04757 whole entry): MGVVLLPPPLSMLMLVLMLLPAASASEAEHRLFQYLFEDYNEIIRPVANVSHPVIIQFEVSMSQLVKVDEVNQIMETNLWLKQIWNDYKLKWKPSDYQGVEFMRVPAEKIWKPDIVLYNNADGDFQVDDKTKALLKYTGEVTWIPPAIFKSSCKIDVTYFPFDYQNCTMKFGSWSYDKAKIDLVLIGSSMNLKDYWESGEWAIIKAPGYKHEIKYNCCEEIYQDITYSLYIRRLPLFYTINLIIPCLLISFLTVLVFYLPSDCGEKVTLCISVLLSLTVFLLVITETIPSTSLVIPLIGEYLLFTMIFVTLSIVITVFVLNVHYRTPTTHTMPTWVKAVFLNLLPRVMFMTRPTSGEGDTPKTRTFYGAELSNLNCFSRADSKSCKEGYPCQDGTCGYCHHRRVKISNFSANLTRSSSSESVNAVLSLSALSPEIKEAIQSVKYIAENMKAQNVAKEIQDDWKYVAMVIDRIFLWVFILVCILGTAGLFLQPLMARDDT
# T1 sequence (P12392 whole entry): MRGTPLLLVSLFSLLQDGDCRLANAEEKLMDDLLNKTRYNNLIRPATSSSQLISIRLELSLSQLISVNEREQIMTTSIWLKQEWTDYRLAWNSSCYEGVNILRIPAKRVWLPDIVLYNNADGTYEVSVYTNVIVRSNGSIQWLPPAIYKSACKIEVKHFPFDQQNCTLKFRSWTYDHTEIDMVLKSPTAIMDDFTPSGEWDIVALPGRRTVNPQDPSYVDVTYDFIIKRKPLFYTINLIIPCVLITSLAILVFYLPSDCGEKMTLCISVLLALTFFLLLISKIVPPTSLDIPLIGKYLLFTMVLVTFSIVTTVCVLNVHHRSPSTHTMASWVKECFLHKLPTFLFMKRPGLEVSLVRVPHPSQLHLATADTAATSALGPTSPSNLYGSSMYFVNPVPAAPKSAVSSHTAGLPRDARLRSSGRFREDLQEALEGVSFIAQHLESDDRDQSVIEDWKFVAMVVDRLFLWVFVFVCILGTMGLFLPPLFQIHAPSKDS
# Sequence of Neuronal acetylcholine receptor; alpha3/beta2 (P04757 whole entry): as the sequence (P04757 whole entry) above
# Sequence of Neuronal acetylcholine receptor; alpha3/beta2 (P12390 whole entry): as the sequence (P12390 whole entry) above
# Sequence of Neuronal acetylcholine receptor subunit alpha-7 (Homo sapiens) (P36544 whole entry): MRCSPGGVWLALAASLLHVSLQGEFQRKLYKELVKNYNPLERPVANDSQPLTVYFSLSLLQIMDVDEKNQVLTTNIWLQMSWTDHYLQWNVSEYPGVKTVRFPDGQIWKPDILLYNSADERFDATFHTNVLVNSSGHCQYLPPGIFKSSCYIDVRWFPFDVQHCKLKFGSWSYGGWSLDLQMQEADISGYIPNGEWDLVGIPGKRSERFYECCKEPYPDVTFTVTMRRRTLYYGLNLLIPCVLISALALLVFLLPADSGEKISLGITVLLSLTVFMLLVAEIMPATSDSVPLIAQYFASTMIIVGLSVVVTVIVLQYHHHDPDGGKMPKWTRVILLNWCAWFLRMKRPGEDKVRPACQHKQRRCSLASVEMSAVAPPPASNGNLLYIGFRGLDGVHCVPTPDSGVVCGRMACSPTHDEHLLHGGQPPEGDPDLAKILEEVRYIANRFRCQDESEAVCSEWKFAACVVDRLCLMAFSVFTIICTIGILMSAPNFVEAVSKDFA
Compound,inhibition [1] [%],IC50 [2] [µM],Activity [3],IC50 [4] [µM],IC50 [5] [nM],inhibition [6],Ki [7] [nM]
"CCCC[C@@H]1NC(=O)[C@H](CO)NC(=O)[C@@H]2CSSC[C@@H](C(=O)O)NC(=O)[C@H](Cc3ccc(O)cc3)NC(=O)[C@H](CCC)NC(=O)[C@H](CC)NC(=O)[C@H](Cc3ccccc3)NC(=O)[C@H](CSSC[C@H](NC(=O)CN)C(=O)N2)NC(=O)[C@H](CC)NC(=O)[C@@H]2CCCN2C1=O (H-GCCS[Nle]P[Abu]CF[Abu][Nva]YC-OH; disulfide 2-8, 3-13)",104,> 10,inactive,> 10,320,inactive,980
"CCCC[C@@H]1NC(=O)[C@H](CC)NC(=O)[C@H](Cc2ccccc2)NC(=O)[C@@H]2CSSC[C@H](NC(=O)CN)C(=O)N[C@@H](CSSC[C@@H](C(=O)O)NC(=O)[C@H](Cc3ccc(O)cc3)NC1=O)C(=O)N[C@@H](CO)C(=O)N[C@@H](Cc1cnc[nH]1)C(=O)N1CCC[C@H]1C(=O)N[C@@H](CC)C(=O)N2 (H-GCCSHP[Abu]CF[Abu][Nle]YC-OH; disulfide 2-8, 3-13)",110,> 10,,> 10,307,,
CCC[C@@H]1NC(=O)[C@H](CC)NC(=O)[C@H]([C@H](C)CC)NC(=O)[C@@H]2CSSC[C@H](NC(=O)CN)C(=O)N[C@@H](CSSC[C@@H](C(=O)O)NC(=O)[C@H](Cc3ccc(O)cc3)NC1=O)C(=O)N[C@@H](CO)C(=O)N[C@@H](Cc1cnc[nH]1)C(=O)N1CCC[C@H]1C(=O)N[C@@H](CC)C(=O)N2,84.5,> 10,,> 10,1930,,
"CCCC[C@@H]1NC(=O)[C@H](CC)NC(=O)[C@H](Cc2ccccc2)NC(=O)[C@@H]2CSSC[C@H](NC(=O)CN)C(=O)N[C@@H](CSSC[C@@H](C(=O)O)NC(=O)[C@H](Cc3ccc(O)cc3)NC1=O)C(=O)N[C@@H](CO)C(=O)N[C@@H](Cc1cnc[nH]1)C(=O)N1CCC[C@H]1C(=O)N1CCC[C@H]1C(=O)N2 (H-GCCSHPPCF[Abu][Nle]YC-OH; disulfide 2-8, 3-13)",106,> 10,,> 10,469,,
"CCCC[C@@H]1NC(=O)[C@H](Cc2c[nH]c3ccccc23)NC(=O)[C@H](Cc2ccccc2)NC(=O)[C@@H]2CSSC[C@H](NC(=O)CN)C(=O)N[C@@H](CSSC[C@@H](C(=O)O)NC(=O)[C@H](Cc3ccc(O)cc3)NC1=O)C(=O)N[C@@H](CO)C(=O)N[C@@H](Cc1cnc[nH]1)C(=O)N1CCC[C@H]1C(=O)N[C@@H](CC)C(=O)N2 (H-GCCSHP[Abu]CFW[Nle]YC-OH; disulfide 2-8, 3-13)",101,> 10,,> 10,1730,,
"CCCC[C@@H]1NC(=O)[C@H](CO)NC(=O)[C@@H]2CSSC[C@@H](C(=O)O)NC(=O)[C@H](Cc3ccc(O)cc3)NC(=O)[C@H](CCC)NC(=O)[C@H](CC)NC(=O)[C@H](Cc3ccccc3)NC(=O)[C@H](CSSC[C@H](NC(=O)CN)C(=O)N2)NC(=O)[C@@H]2CCCN2C(=O)[C@@H]2CCCN2C1=O (H-GCCS[Nle]PPCF[Abu][Nva]YC-OH; disulfide 2-8, 3-13)",96.4,> 10,inactive,> 10,345,inactive,1110
CCCC[C@@H]1NC(=O)[C@H](CC)NC(=O)[C@H]([C@H](C)CC)NC(=O)[C@@H]2CSSC[C@H](NC(=O)CN)C(=O)N[C@@H](CSSC[C@@H](C(=O)O)NC(=O)[C@H](Cc3ccc(O)cc3)NC1=O)C(=O)N[C@@H](CO)C(=O)N[C@@H](Cc1cnc[nH]1)C(=O)N1CCC[C@H]1C(=O)N[C@@H](CC)C(=O)N2,110,> 10,,> 10,463,,
"CCCC[C@@H]1NC(=O)[C@H](CC)NC(=O)[C@H](Cc2ccccc2)NC(=O)[C@@H]2CSSC[C@H](NC(=O)CN)C(=O)N[C@@H](CSSC[C@@H](C(=O)O)NC(=O)[C@H](Cc3ccc(O)cc3)NC1=O)C(=O)N[C@@H](CO)C(=O)N[C@@H](CCCC)C(=O)N1CCC[C@H]1C(=O)N[C@@H](CC)C(=O)N2 (H-GCCS[Nle]P[Abu]CF[Abu][Nle]YC-OH; disulfide 2-8, 3-13)",106,> 10,,> 10,310,,
CCCC[C@@H]1NC(=O)[C@H](Cc2c[nH]c3ccccc23)NC(=O)[C@H]([C@H](C)CC)NC(=O)[C@@H]2CSSC[C@H](NC(=O)CN)C(=O)N[C@@H](CSSC[C@@H](C(=O)O)NC(=O)[C@H](Cc3ccc(O)cc3)NC1=O)C(=O)N[C@@H](CO)C(=O)N[C@@H](Cc1cnc[nH]1)C(=O)N1CCC[C@H]1C(=O)N1CCC[C@H]1C(=O)N2,43.9,,,,,,
"CCC[C@@H]1NC(=O)[C@H](CC)NC(=O)[C@H](Cc2ccccc2)NC(=O)[C@@H]2CSSC[C@H](NC(=O)CN)C(=O)N[C@@H](CSSC[C@@H](C(=O)O)NC(=O)[C@H](Cc3ccc(O)cc3)NC1=O)C(=O)N[C@@H](CO)C(=O)N[C@@H](Cc1cnc[nH]1)C(=O)N1CCC[C@H]1C(=O)N1CCC[C@H]1C(=O)N2 (H-GCCSHPPCF[Abu][Nva]YC-OH; disulfide 2-8, 3-13)",92.6,> 10,inactive,> 10,298,49.8%,794
CCCC[C@@H]1NC(=O)[C@H](Cc2c[nH]c3ccccc23)NC(=O)[C@H]([C@H](C)CC)NC(=O)[C@@H]2CSSC[C@H](NC(=O)CN)C(=O)N[C@@H](CSSC[C@@H](C(=O)O)NC(=O)[C@H](Cc3ccc(O)cc3)NC1=O)C(=O)N[C@@H](CO)C(=O)N[C@@H](Cc1cnc[nH]1)C(=O)N1CCC[C@H]1C(=O)N[C@@H](CC)C(=O)N2,55.7,,,,,,
CCCC[C@@H]1NC(=O)[C@H](Cc2c[nH]c3ccccc23)NC(=O)[C@H]([C@H](C)CC)NC(=O)[C@@H]2CSSC[C@H](NC(=O)CN)C(=O)N[C@@H](CSSC[C@@H](C(=O)O)NC(=O)[C@@H]3CCCN3C1=O)C(=O)N[C@@H](CO)C(=O)N[C@@H](Cc1cnc[nH]1)C(=O)N1CCC[C@H]1C(=O)N1CCC[C@H]1C(=O)N2,10.1,,,,,,
"CCCC[C@@H]1NC(=O)[C@H](CC)NC(=O)[C@H](Cc2ccccc2)NC(=O)[C@@H]2CSSC[C@H](NC(=O)CN)C(=O)N[C@@H](CSSC[C@@H](C(=O)O)NC(=O)[C@H](Cc3ccc(O)cc3)NC1=O)C(=O)N[C@@H](CO)C(=O)N[C@@H](CCCC)C(=O)N1CCC[C@H]1C(=O)N1CCC[C@H]1C(=O)N2 (H-GCCS[Nle]PPCF[Abu][Nle]YC-OH; disulfide 2-8, 3-13)",107,> 10,,> 10,397,,
